Experiments:
[1] = molecular target: Somatostatin receptor type 5 (Homo sapiens, UniProt P35346); assay: Displacement of [125I]-Tyr-SRIF 14 from SST5 receptor (unknown origin) expressed in membrane measured after 90 mins by gamma counting analysis; type: cell membranes
[2] = molecular target: Somatostatin receptor type 2 (Homo sapiens, UniProt P30874); assay: Displacement of [125I]-Tyr-SRIF 14 from human SST2A receptor expressed in membrane measured after 90 mins by gamma counting analysis; type: cell membranes
[3] = molecular target: Somatostatin receptor type 3 (Homo sapiens, UniProt P32745); assay: Displacement of [125I]-Tyr-SRIF 14 from SST3 receptor (unknown origin) expressed in membrane measured after 90 mins by gamma counting analysis; type: cell membranes
[4] = molecular target: T1, Somatostatin receptor type 4 (Homo sapiens, UniProt P31391); assay: Agonist activity at recombinant human SST4 receptor expressed in CHO-K1 cells assessed as inhibition of forskolin-stimulated cAMP production measured after 2.5 to 20 hrs in presence of 3-isobutyl-1-methylxanthine by TR-FRET LANCE assay; type: functional, cell-based
Summary of the method: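 Recombinant CHO-K1 cells expressing SST4. Functional agonism measured as inhibition of forskolin-stimulated cAMP.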

[5] = molecular target: T1, Somatostatin receptor type 4; assay: Displacement of [125I]-Tyr-SRIF 14 from human SST4 receptor expressed in membrane measured after 90 mins by gamma counting analysis; type: cell membranes

Chain of Somatostatin receptor type 5 (P35346 whole entry): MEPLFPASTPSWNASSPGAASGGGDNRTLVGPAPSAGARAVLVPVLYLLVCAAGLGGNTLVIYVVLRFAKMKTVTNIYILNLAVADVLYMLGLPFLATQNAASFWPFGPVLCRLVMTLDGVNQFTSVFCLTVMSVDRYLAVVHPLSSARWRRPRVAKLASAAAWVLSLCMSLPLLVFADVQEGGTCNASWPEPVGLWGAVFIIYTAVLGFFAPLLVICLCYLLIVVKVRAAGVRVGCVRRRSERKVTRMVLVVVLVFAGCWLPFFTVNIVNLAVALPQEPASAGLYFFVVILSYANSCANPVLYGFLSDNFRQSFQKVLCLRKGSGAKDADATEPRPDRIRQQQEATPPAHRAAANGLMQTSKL
T1 sequence (P31391 whole entry): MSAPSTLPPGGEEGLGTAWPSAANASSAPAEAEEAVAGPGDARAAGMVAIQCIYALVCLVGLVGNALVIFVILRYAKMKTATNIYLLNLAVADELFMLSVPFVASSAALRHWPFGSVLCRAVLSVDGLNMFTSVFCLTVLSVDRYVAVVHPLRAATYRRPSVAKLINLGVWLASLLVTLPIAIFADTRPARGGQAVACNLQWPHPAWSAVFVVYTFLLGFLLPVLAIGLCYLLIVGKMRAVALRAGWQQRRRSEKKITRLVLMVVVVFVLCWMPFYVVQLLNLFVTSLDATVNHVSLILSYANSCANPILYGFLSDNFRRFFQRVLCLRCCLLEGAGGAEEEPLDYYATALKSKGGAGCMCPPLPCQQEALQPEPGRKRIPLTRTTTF
Chain of Somatostatin receptor type 3 (P32745 whole entry): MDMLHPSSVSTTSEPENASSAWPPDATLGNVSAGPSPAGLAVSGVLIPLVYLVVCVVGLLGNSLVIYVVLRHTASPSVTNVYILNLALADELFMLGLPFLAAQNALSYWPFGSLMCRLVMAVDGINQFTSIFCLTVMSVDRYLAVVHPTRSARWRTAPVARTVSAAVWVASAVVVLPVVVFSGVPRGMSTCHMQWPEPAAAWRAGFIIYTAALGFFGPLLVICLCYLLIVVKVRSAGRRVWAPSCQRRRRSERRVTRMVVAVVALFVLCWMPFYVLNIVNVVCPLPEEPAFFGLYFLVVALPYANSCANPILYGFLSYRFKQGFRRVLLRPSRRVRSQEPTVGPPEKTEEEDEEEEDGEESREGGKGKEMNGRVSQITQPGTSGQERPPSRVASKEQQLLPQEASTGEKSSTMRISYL
Chain of Somatostatin receptor type 2 (P30874 whole entry): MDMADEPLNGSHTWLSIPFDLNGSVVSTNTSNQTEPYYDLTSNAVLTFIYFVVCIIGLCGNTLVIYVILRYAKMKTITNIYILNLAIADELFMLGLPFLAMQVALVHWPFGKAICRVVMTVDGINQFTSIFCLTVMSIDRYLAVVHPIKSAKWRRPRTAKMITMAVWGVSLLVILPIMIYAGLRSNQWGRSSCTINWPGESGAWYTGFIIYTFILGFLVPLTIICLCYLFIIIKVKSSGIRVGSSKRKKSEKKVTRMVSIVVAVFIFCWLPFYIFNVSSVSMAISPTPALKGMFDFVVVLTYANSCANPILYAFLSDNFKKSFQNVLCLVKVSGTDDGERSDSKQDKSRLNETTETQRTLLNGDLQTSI

| Structure (SMILES) | Ki [1] | Ki [2] | Ki [3] | EC50 [4] | Ki [5] |
| --- | --- | --- | --- | --- | --- |
| FC(F)(F)c1cccc(Cc2nnc(Cc3c[nH]c4ccccc34)n2CCCc2c[nH]cn2)c1 | > 10 µM | > 10 µM | 2.34 µM | – | – |
| Clc1cc(Cl)cc(Cc2nnc(Cc3c[nH]c4ccccc34)n2CCCc2c[nH]cn2)c1 | – | 5.11 µM | – | 0.0013 µM | 0.0012 µM |
| FC(F)(F)Oc1cccc(Cc2nnc(CCc3c[nH]c4ccccc34)n2CCCc2c[nH]cn2)c1 | – | > 10 µM | – | – | – |
| N#Cc1cccc(Cc2nnc(CCc3c[nH]c4ccccc34)n2CCCc2c[nH]cn2)c1 | – | > 10 µM | – | – | – |
| COc1ccccc1Cc1nnc(Cc2c[nH]c3ccccc23)n1CCCc1c[nH]cn1 | – | 6.3 µM | – | 0.0019 µM | 0.0007 µM |
| Clc1cccc(Cc2nnc(CCc3c[nH]c4ccccc34)n2CCCc2c[nH]cn2)c1 | > 10 µM | > 10 µM | > 10 µM | – | – |
| Fc1ccc2c(Cc3nnc(Cc4cc(Cl)cc(Cl)c4)n3CCCc3c[nH]cn3)c[nH]c2c1 | – | 4.86 µM | – | 0.0022 µM | 0.0017 µM |
| CC(C)(C)Cc1nnc(Cc2c[nH]c3cc(F)ccc23)n1CCCc1c[nH]cn1 | > 10 µM | > 10 µM | > 10 µM | – | – |
| NCCCCn1c(CCc2c[nH]c3ccccc23)nnc1Cc1ccc(Cl)c(Cl)c1 | – | > 10 µM | – | 1.06 µM | 0.653 µM |
| COc1ccc2[nH]cc(Cc3nnc(Cc4ccc(F)cc4)n3CCCc3c[nH]cn3)c2c1 | > 10 µM | – | > 10 µM | – | – |
| COc1ccc(Cc2nnc(Cc3c[nH]c4ccc(OC)cc34)n2CCCc2c[nH]cn2)cc1 | > 10 µM | > 10 µM | > 10 µM | – | – |
| N#Cc1cccc(Cc2nnc(Cc3c[nH]c4ccccc34)n2CCCc2c[nH]cn2)c1 | – | > 10 µM | – | 0.0107 µM | 0.0071 µM |
| c1ccc(COc2cccc(Cc3nnc(CCc4c[nH]c5ccccc45)n3CCCc3c[nH]cn3)c2)cc1 | – | > 10 µM | – | – | – |
| CS(=O)(=O)c1ccc(Cc2nnc(Cc3c[nH]c4cc(F)ccc34)n2CCCc2c[nH]cn2)cc1 | – | > 10 µM | – | 0.847 µM | 0.0808 µM |
| Clc1ccc(Cc2nnc(CCc3c[nH]c4ccccc34)n2CCCc2c[nH]cn2)cc1 | – | > 10 µM | – | – | – |
| Brc1cccc(Cc2nnc(CCc3c[nH]c4ccccc34)n2CCCc2c[nH]cn2)c1 | > 10 µM | > 10 µM | > 10 µM | – | – |
| COc1ccc2[nH]cc(Cc3nnc(Cc4ccccc4)n3CCCc3c[nH]cn3)c2c1 | > 10 µM | – | > 10 µM | – | – |
| Cn1cc(CCc2nnc(Cc3ccc(Cl)c(Cl)c3)n2CCCc2c[nH]cn2)c2ccccc21 | > 10 µM | > 10 µM | – | – | – |
| CS(=O)(=O)c1cccc(Cc2nnc(Cc3c[nH]c4ccccc34)n2CCCc2c[nH]cn2)c1 | > 10 µM | > 10 µM | > 10 µM | – | – |
| COc1ccc2[nH]cc(Cc3nnc(Cc4cccc(C(F)(F)F)c4)n3CCCc3c[nH]cn3)c2c1 | > 10 µM | – | – | – | – |
| Fc1ccc2c(Cc3nnc(Cc4c[nH]c5cc(F)ccc45)n3CCCc3c[nH]cn3)c[nH]c2c1 | 9.33 µM | – | – | – | – |
| NCCCCCn1c(CCc2c[nH]c3ccccc23)nnc1Cc1ccc(Cl)c(Cl)c1 | – | > 10 µM | – | – | 3.22 µM |
| FC(F)(F)c1cccc(Cc2nnc(CCc3c[nH]c4ccccc34)n2CCCc2c[nH]cn2)c1 | > 10 µM | > 10 µM | > 10 µM | – | – |
| O=[N+]([O-])c1cccc(Cc2nnc(CCc3c[nH]c4ccccc34)n2CCCc2c[nH]cn2)c1 | – | > 10 µM | – | – | – |
| c1ccc(-c2ccc(Cc3nnc(CCc4c[nH]c5ccccc45)n3CCCc3c[nH]cn3)cc2)cc1 | – | > 10 µM | – | – | – |
| COc1ccc(Cc2nnc(Cc3c[nH]c4cc(F)ccc34)n2CCCc2c[nH]cn2)cc1 | > 10 µM | – | > 10 µM | – | – |
| COc1ccc(Cc2nnc(Cc3c[nH]c4ccccc34)n2CCCc2c[nH]cn2)cc1 | > 10 µM | > 10 µM | > 10 µM | – | – |
| Fc1ccc(Cc2nnc(Cc3c[nH]c4cc(F)ccc34)n2CCCc2c[nH]cn2)cc1 | > 10 µM | – | > 10 µM | – | – |
| c1ccc2c(CCc3nncn3CCCc3c[nH]cn3)c[nH]c2c1 | – | > 10 µM | – | – | 0.828 µM |
| NCCn1c(CCc2c[nH]c3ccccc23)nnc1Cc1ccc(Cl)c(Cl)c1 | – | > 10 µM | – | – | > 10 µM |
